These results are taken from ChEMBL document CHEMBL2010704 (J Med Chem, 2012).

In data set [1] the target is T1, ABCG2 (Homo sapiens, UniProt Q9UNQ0).
T1 sequence (Q9UNQ0 whole entry): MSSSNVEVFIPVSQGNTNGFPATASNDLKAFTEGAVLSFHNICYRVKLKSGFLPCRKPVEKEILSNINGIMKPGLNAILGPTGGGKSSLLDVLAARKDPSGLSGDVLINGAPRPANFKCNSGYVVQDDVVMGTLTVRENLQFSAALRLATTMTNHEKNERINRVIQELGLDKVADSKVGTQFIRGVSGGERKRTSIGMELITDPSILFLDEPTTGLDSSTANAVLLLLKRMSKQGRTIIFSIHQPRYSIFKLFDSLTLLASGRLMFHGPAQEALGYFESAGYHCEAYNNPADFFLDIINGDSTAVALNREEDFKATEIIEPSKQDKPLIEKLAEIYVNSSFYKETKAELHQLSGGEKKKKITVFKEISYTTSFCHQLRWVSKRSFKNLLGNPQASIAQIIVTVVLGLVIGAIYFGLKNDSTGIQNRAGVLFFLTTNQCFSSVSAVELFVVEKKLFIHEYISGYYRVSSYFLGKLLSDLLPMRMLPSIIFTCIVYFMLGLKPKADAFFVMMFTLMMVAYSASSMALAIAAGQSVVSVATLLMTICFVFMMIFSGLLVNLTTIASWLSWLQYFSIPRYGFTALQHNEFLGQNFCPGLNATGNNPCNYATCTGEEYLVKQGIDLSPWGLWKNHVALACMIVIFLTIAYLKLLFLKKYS
Description: Inhibition of ABCG2-mediated mitoxantrone efflux in HEK293 cells at 1 uM by flow cytometry relative to 5 uM of GF120918. As to conditions: HEK293 cells with ABCG2-mediated efflux, probe mitoxantrone. The class given is cell-based. The method, boiled down: (§1)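 HEK293-ABCG2 cells seeded at 1 × 10^5 cells/well and grown 48 h, then loaded with 5 μM mitoxantrone for 30 min at 37 °C with or without compound. Cells washed in PBS and trypsinized; intracellular fluorescence read by flow cytometry on at least 10,000 events. […] IC50 from a concentration range; mean ± SD, n ≥ 3.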
On the technique in general: In flow cytometry, cells or beads pass a laser one at a time.

Data set [2] addresses T1, ABCG2. Put plainly: Inhibition of ABCG2-mediated mitoxantrone efflux in HEK293 cells at 5 uM by flow cytometry relative to 5 uM of GF120918. It is filed as cell-based. As to conditions: HEK293 cells with ABCG2-mediated efflux, probe mitoxantrone. The method, boiled down: as §1
Data set [3] is described as follows: Cytotoxicity against human HEK293 cells transfected with ABCG2 after 72 hrs by MTT assay. It is filed as ADME, cell-based. As to conditions: read-out: IG50. The method, boiled down:
(§2)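 HEK293-ABCG2 cells (DMEM high glucose, 10% FBS, 0.75 mg/mL G418) seeded at 1 × 10^4 cells/well, left overnight, then exposed to increasing compound concentrations (up to 100 μM) for 72 h at 37 °C, 5% CO2. Viability read by MTT colorimetric assay and expressed as % of control cells in medium with 0.1% DMSO (v/v).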

In data set [4] the test system is P-glycoprotein 1 (Homo sapiens). Put plainly: Inhibition of P-glycoprotein/ABCB1-mediated mitoxantrone efflux in HEK293 cells at 5 uM by flow cytometry relative to untreated control. Conditions: HEK293 cells with P-glycoprotein/ABCB1-mediated efflux, probe mitoxantrone.
The target of data set [5] is T2, Broad substrate specificity ATP-binding cassette transporter ABCG2 (Homo sapiens, UniProt Q9UNQ0).
T2 sequence (Q9UNQ0 whole entry): T1 sequence (Q9UNQ0 whole entry)
Description: Inhibition of ABCG2-mediated mitoxantrone efflux in HEK293 cells by flow cytometry. It is filed as cell-based. In short, it runs like this: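 HEK293-ABCG2 cells seeded at 1 × 10^5 cells/well and grown 48 h, then loaded with 5 μM mitoxantrone for 30 min at 37 °C with or without compound. Cells washed in PBS and trypsinized; intracellular fluorescence read by flow cytometry on at least 10,000 events.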

Data set [6] addresses T3, P-glycoprotein (ABCB1) (Homo sapiens, UniProt P08183). Description: Inhibition of P-glycoprotein/ABCB1-mediated mitoxantrone efflux in HEK293 cells at 5 uM by flow cytometry relative to 5 uM of GF120918. It is filed as cell-based. Conditions: HEK293 cells with P-glycoprotein/ABCB1-mediated efflux, probe mitoxantrone.
Data set [7] addresses T3, P-glycoprotein (ABCB1). Description: Inhibition of P-glycoprotein/ABCB1-mediated mitoxantrone efflux in HEK293 cells at 1 uM by flow cytometry relative to 5 uM of GF120918. It is filed as cell-based. As to conditions: HEK293 cells with P-glycoprotein/ABCB1-mediated efflux, probe mitoxantrone.
Data set [8] concerns the target MRP1 (ABCC1) (Homo sapiens, UniProt P33527). Description: Inhibition of MRP1/ABCC1-mediated calcein efflux in HEK293 cells at 1 uM by flow cytometry relative to untreated control. Conditions: HEK293 cells with MRP1/ABCC1-mediated efflux, probe calcein. It is filed as cell-based.
Data set [9] relates to ABCG2. Put plainly: Therapeutic index, ratio of GI50 for human HEK293 cells transfected with ABCG2 to IC50 for ABCG2-mediated mitoxantrone efflux in HEK293 cells. As to conditions: HEK293 cells transfected with ABCG2, probe mitoxantrone. It is filed as cell-based. The method, boiled down:
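Therapeutic index is IG50 for cytotoxicity (72-h MTT in HEK293-ABCG2 cells) divided by IC50 for inhibition of ABCG2-mediated mitoxantrone efflux measured by flow cytometry.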

In data set [10] the test system is HEK293. Description: Drug uptake in human HEK293 cells transfected with ABCG2 after 30 mins by LC-ESI-MS/MS analysis in presence of GF120918 relative to control. It is filed as ADME, cell-based. As to conditions: hek293, 0.5 h.
Data set [11] has as its system HEK293. Description: Effect on ABCG2 expression in human HEK293 cells at 0.2 to 10 uM after 72 hrs by Western blotting analysis. It is filed as functional, cell-based. In general terms: Immunoblotting shows a protein as a band on a membrane.
The target in data set [12] is T2, Broad substrate specificity ATP-binding cassette transporter ABCG2. Description: Noncompetitive inhibition of ABCG2 expressed in HEK293 cells in presence of mitoxantrone. The class given is cell-based.
Data set [13] concerns HEK293. Put plainly: Cytotoxicity against human HEK293 cells transfected with ABCG2 at 10 uM after 72 hrs by MTT assay. The class given is ADME, cell-based. As to conditions: hek293, 72 h. The method, boiled down:
as §2
A general note: Formazan colour is commonly taken as a measure of viable cells.

For data set [14], the system named is HEK293. Put plainly: Drug uptake in human HEK293 cells transfected with ABCG2 after 30 mins by LC-ESI-MS/MS analysis relative to control. The class given is ADME, cell-based. Conditions: hek293, 0.5 h.
The subject of data set [15] is HEK293. Put plainly: Cytotoxicity against human control HEK293 cells assessed as cell death at 100 uM after 72 hrs by MTT assay. As to conditions: hek293, 72 h.
Data set [16] has as its system HEK293. Description: Drug metabolism in human HEK293 cells transfected with ABCG2 at 0.2 to 1 uM after 72 hrs. The class given is ADME, cell-based. Conditions: hek293, 72 h.
Data set [17] deals with T2, Broad substrate specificity ATP-binding cassette transporter ABCG2. Put plainly: Inhibition of ABCG2 expressed in human HEK293 assessed as potentiation of mitoxantrone-mediated cytotoxicity at 0.2 uM after 72 hrs by MTT assay relative to control. As to conditions: hek293, 72 h. It is filed as cell-based. In short, it runs like this: (§3)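 Chemosensitization: HEK293-ABCG2 cells seeded at 1 × 10^4 cells/well, left overnight, then co-treated for 72 h at 37 °C, 5% CO2 with compound plus increasing mitoxantrone or SN-38 (0−0.5 μM). Viability measured by MTT and expressed as % of untreated control. Mean ± SD from at least three independent experiments, each in triplicate.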

For data set [18] the target is unchanged. Description: Inhibition of ABCG2 expressed in human HEK293 assessed as potentiation of SN-38-mediated cytotoxicity at 0.2 uM after 72 hrs by MTT assay relative to control. It is filed as cell-based. As to conditions: hek293, 72 h. In short, it runs like this:
as §3

Calls of active or inactive are those of the source. The calls are words filed in the database; no cut-off is given here.

T3 sequence (P08183 whole entry): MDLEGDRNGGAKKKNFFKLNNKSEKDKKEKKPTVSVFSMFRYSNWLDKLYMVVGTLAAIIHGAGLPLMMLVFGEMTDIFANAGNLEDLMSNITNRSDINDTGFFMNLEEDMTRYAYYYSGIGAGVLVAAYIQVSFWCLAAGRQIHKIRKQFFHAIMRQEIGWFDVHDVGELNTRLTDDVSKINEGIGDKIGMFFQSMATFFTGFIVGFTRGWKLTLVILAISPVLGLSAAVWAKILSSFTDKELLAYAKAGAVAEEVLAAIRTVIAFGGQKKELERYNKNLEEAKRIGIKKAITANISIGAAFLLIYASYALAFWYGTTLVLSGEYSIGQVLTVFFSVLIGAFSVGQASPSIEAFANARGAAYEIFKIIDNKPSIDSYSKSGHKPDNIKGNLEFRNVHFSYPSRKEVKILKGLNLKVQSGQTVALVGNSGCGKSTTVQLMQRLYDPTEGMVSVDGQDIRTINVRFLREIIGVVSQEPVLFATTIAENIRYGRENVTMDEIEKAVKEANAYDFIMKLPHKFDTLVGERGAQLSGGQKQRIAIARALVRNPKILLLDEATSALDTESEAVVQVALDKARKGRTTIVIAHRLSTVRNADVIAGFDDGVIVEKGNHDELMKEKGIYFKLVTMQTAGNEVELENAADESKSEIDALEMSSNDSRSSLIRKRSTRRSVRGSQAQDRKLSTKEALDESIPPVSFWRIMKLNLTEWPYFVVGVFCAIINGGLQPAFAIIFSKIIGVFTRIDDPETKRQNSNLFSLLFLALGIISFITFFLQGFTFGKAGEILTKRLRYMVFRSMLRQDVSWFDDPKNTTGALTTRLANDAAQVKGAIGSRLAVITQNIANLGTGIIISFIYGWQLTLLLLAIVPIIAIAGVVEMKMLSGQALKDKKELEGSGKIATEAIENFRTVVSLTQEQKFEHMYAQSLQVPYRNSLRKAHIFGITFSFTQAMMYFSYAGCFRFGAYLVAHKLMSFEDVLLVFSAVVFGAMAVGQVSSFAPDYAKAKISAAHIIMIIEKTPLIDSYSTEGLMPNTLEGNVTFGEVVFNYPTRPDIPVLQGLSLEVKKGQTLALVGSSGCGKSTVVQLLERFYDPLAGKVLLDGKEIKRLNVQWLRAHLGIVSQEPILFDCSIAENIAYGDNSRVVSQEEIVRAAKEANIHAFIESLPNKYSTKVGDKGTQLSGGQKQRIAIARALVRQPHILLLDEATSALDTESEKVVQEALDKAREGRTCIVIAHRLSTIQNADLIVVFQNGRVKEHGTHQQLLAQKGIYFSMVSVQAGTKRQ
MRP1 (ABCC1), sequence (P33527 whole entry): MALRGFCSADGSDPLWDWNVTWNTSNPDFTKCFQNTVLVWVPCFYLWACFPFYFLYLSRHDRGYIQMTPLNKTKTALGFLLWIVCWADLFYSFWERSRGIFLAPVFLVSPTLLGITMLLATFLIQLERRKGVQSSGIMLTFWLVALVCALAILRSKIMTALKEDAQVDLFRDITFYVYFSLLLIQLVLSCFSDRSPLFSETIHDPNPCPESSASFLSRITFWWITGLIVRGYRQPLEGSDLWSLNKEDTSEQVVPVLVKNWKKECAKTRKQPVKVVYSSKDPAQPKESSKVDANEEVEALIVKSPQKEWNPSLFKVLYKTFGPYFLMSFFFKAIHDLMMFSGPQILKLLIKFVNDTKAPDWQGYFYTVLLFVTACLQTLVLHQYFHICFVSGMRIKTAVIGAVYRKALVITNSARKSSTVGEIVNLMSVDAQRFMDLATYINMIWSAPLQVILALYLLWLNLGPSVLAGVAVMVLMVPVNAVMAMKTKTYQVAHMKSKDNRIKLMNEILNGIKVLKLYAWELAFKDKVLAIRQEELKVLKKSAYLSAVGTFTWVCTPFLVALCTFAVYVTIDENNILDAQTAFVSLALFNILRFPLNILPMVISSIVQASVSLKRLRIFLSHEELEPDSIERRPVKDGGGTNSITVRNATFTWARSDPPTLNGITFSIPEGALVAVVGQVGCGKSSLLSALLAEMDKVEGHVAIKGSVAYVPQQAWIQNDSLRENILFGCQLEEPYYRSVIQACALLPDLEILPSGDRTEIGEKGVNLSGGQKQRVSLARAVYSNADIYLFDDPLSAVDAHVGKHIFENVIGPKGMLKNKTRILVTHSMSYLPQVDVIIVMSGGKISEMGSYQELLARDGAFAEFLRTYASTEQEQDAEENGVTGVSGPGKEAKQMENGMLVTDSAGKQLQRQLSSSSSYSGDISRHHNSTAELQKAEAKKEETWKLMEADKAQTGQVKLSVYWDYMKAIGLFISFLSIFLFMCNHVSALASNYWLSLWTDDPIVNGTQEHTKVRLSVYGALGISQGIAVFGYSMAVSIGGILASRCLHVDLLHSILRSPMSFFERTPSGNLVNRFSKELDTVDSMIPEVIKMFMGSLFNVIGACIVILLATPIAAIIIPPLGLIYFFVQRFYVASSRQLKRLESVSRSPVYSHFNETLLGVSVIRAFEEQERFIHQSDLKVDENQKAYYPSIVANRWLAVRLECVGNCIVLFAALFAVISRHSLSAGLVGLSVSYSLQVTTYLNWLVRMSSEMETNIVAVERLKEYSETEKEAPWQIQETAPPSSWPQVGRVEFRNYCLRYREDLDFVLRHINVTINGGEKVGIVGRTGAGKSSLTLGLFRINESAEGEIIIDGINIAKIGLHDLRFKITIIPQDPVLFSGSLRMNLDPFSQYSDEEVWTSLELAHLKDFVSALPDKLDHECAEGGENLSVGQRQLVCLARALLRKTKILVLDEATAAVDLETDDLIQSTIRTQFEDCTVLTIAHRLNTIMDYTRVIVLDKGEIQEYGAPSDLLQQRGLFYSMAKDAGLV

In general, inhibition refers to the relative decrease from the control value, in per cent. With `O=C(c1cc(=O)c2c(OCc3ccccc3)cccc2o1)N1CCN(c2ccccc2)CC1`, in data set [1], the inhibition at 1 µM is 21.3%. The inhibition at 5 µM in data set [2] is 66.1%.
Regarding `COc1ccc2c3c([nH]c2c1)[C@H](CC(C)C)N1C(=O)[C@H](CCC(=O)OC(C)(C)C)NC(=O)[C@@H]1C3`, the GI50 at 72 h in [3] was determined as 18000 nM.
By IC50 is commonly meant the midpoint of a concentration-inhibition curve. A low value points to greater potency in that assay. As for `COc1ccc2[nH]cc(CCNC(=O)c3cc(=O)c4c(OCCc5ccccc5)cccc4o3)c2c1`, the values for the inhibition at 5 µM in data set [4] and in data set [6] were 5.12% and -14.8%, respectively. Also, the half-inhibitory concentration (IC50) in data set [5] came to 160 nM. Further, the inhibition at 1 µM in data set [7] was -14%; in data set [8], 2.36%.
Turning to `CC(C)=CCc1c(O)cc2oc(-c3ccccc3)cc(=O)c2c1O`, the selectivity ratio in data set [9] was determined as 40.
As to `O=C(c1cc(=O)c2c(OCc3ccccc3)cccc2o1)N1CCN(Cc2ccccc2)CC1`, the inhibition at 1 µM in data set [1] came out at 16.5%. The inhibition at 5 µM in data set [2] is 48.3%.
For `O=C(O)c1cc(=O)c2c(O)cccc2o1`, in that order: -1.2% and -2%.
`COc1ccc(CCNC(=O)c2cc(=O)c3c(OCc4ccccc4)cccc3o2)cc1OC`: the Drug uptake result in data set [10] and in [14] was “Not Active” in each case. The inhibition at 5 µM in data set [6] is -22.9%. Further, the GI50 at 72 h in [3] was found to be 60000 nM. Also, the result in data set [11] was inactive. The “inhibition (INH)” value in data set [12] is “Active”. In addition, the values for the inhibition at 1 µM in data set [7] and in data set [8] were -25.5% and 10.8%, respectively. This compound also had an Activity in data set [13] of 35%.
As for `O=C(c1cc(=O)c2c(OCc3ccccc3)cccc2o1)N1CCN(c2ccccn2)CC1`, the inhibition at 1 µM in data set [1] was 18.1%. Besides, the inhibition at 5 µM in data set [2] was determined as 46.2%.
Regarding `COc1ccc2[nH]cc(CCNC(=O)c3cc(=O)c4c(OCc5ccc(Br)cc5)cccc4o3)c2c1`, the inhibition at 5 µM in [4] is 2.86%; in data set [6], -16.1%. The compound further had a 50% inhibitory concentration (IC50) in data set [5] of 110 nM. In addition, the Drug uptake entry in data set [10] and in data set [14] was “Not Active” throughout. Also, the outcome in data set [11] was inactive. In addition, the “inhibition (INH)” value in data set [12], in [17] and in [18] was “Active” each time. Also, the inhibition at 1 µM in [7] is -1.75%; in data set [8], 2.58%. In addition, in [15], the Activity is recorded as less than 25%. In addition, the selectivity ratio in data set [9] turned out to be 2000. The Drug metabolism result in data set [16] is listed as “Not Active”.
For `COc1ccc(CCNC(=O)c2cc(=O)c3c(O)cccc3o2)cc1OC`, the figures for the inhibition at 1 µM in data set [1], in data set [7] and in [8] were 34.4%, -20.5% and 3.37%, respectively. Moreover, the values for the inhibition at 5 µM in [4], in data set [6] and in data set [2] were 5.47%, -29% and 62.5%, respectively.
With `COc1ccc(CCOc2cccc3oc(C(=O)O)cc(=O)c23)cc1OC`, the inhibition at 1 µM in [1] came out at 6.1%. The inhibition at 5 µM in data set [2] is 26.7%.
As to `COc1ccc2[nH]cc(CCNC(=O)c3cc(=O)c4c(OCc5ccccc5)cccc4o3)c2c1`, the inhibition at 5 µM in [4] was 5.14%; in data set [6] it was -19.4%. In addition, the concentration for half-maximal inhibition (IC50) in [5] was determined as 180 nM. The GI50 at 72 h in data set [3] amounted to 35000 nM. Further, the inhibition at 1 µM in data set [7] was -9.11%; in [8], 1.91%. Further, in [13], the Activity entry was “Non-toxic”.
As to `COc1ccc(CCNC(=O)c2cc(=O)c3c(OCCc4ccc(OC)c(OC)c4)cccc3o2)cc1OC`, the inhibition at 5 µM in data set [4] was 10.8%; in data set [6], -0.11%. In [5], this compound came in with a half-inhibitory concentration (IC50) of 470 nM. The inhibition at 1 µM was -16.6% in data set [7] and 5.57% in data set [8].
In the case of `O=C(c1cc(=O)c2c(O)cccc2o1)N1CCN(c2ccccc2)CC1`, the inhibition at 1 µM in data set [1] is 5.5%. For the same compound, the inhibition at 5 µM in [2] turned out to be 9.8%.
As to `COc1ccc2[nH]cc(CCNC(=O)c3cc(=O)c4c(OCc5ccc(C)cc5)cccc4o3)c2c1`, the inhibition at 5 µM is 3.09% in [4] and -21.9% in [6]. The compound further showed a half-maximal inhibitory concentration (IC50) in data set [5] of 200 nM. Besides, the inhibition at 1 µM in data set [7] is -4.29%; in data set [8], 1.13%.
